Each block holds one compound with its values, some of them ahead of it. Calls of active or inactive are those of the source. The calls are words filed in the database; no cut-off is given here.
Key:
[1] = tested on: U2OS; experiment: Cytotoxicity against human U2OS cells assessed as cell viability by MTT assay; type: functional, cell-based
Method in brief: (§1)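 RD2, RH30 and U2OS sarcoma cells were seeded at 3000 cells/well and incubated 24 h at 37 °C. Compounds were then added in triplicate at 0.1–10 or 0.1–20 μM in the presence of 10% FBS, from 20 mM DMSO stocks. IC50 was obtained by curve fitting.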

[2] = biological target: Signal transducer and activator of transcription 3 (Homo sapiens) (UniProt P40763); experiment: Inhibition of constitutive STAT3 Y705 phosphorylation in human Rh30 cells after 16 hrs by Western blot analysis; type: cell-based
Method in brief: (§2)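 RH30 cells at 60–80% confluence in 10% FBS were treated with compound or DMSO for 16 h. Whole-cell extracts were made in cold RIPA buffer with protease and phosphatase inhibitor cocktails. Extracts were run on SDS-PAGE and transferred to PVDF. Blots were probed for P-STAT3 (Tyr705) and total STAT3 with primary antibody 1:1,000 and HRP secondary 1:10000, then detected by ECL.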

[3] = Cytotoxicity against human Rh30 cells assessed as cell viability by MTT assay; type: functional, cell-based; details: SJRH30; method in brief: as §1
[4] = biological target: Signal transducer and activator of transcription 3 (Homo sapiens) (UniProt P40763); experiment: Inhibition of IL6-induced STAT3 Y705 phosphorylation in human MCF7 cells at 0.5 to 2.5 uM incubated for 5 hrs prior to IL6 induction measured after 30 mins by Western blot analysis; type: cell-based
Method in brief: (§3)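 MCF-7 cells, which lack persistent P-STAT3, were allowed to adhere overnight and then serum-starved overnight. They were left untreated or pretreated with compound or DMSO for 5 h, then stimulated with IL-6 at 25 ng/mL. Cells were harvested 30 min later and probed for P-STAT3 (Tyr705) and STAT3 by Western blot using RIPA lysates and ECL.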

[5] = tested on: SJRH30; experiment: Effect on total STAT3 expression in human Rh30 cells at 0.5 to 2.5 uM after 16 hrs by Western blot analysis; type: functional, cell-based; method in brief: as §2
[6] = Cytotoxicity against human RD2 cells assessed as cell viability by MTT assay; type: functional, cell-based; method in brief: as §1
[7] = tested on: PANC-1; experiment: Cytotoxicity against human PANC1 cells assessed as cell viability after 72 hrs by MTT assay; type: functional, cell-based; details: PANC-1, 72 h
[8] = Cytotoxicity against human U87 cells assessed as cell viability after 72 hrs by MTT assay; type: functional, cell-based, U-87MG ATCC; details: U-87 MG
[9] = tested on: SK-BR-3; experiment: Cytotoxicity against human SKBR3 cells assessed as cell viability after 72 hrs by MTT assay; type: functional, cell-based; details: SK-BR-3, 72 h
[10] = Cytotoxicity against human U373 cells assessed as cell viability after 72 hrs by MTT assay; type: functional, cell-based, U-373MG ATCC; details: U373 MG
[11] = tested on: MDA-MB-231; experiment: Cytotoxicity against human MDA-MB-231 cells assessed as cell viability after 72 hrs by MTT assay; type: functional, cell-based; details: MDA-MB-231, 72 h
[12] = tested on: MDA-MB-231; experiment: Antitumor activity against human MDA-MB-231 cells xenografted in Harlan athymic nude mouse assessed as tumor growth inhibition at 5 mg/kg, ip measured for 21 days; type: functional, organism-based; parameters: dose 5 mg/kg
Method in brief: (§4)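 Female athymic nude mice, 6 weeks old, received 5 × 10^6 MDA-MB-231 cells subcutaneously in the flank. After tumors developed, they were split into two groups of eight tumors each: DMSO vehicle control, or 5 mg/kg IP. The drug was formulated in Cremaphor, DMSO and 5% dextrose. Tumor L and W were measured by caliper every other day. Volume = 0.5236 × L × W2. Treatment lasted 21 days.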

[13] = biological target: Signal transducer and activator of transcription 3 (Homo sapiens) (UniProt P40763); experiment: Inhibition of constitutive STAT3 Y705 phosphorylation in human EW8 cells assessed as appearance of cleaved caspase 3 at 0.5 to 1 uM after 8 hrs by Western blot analysis; type: cell-based
Method in brief: (§5)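 EW8 Ewing's sarcoma cells were treated with 0.5–1 μM compound or DMSO for 8 h, in 10% FBS at 60–80% confluence. Whole-cell RIPA lysates were analyzed by SDS-PAGE and PVDF Western blot, with primary antibody 1:1,000, HRP secondary 1:10000 and ECL detection. Blots were probed for P-STAT3, total STAT3, phosphorylated ERK1/2 and cleaved caspase 3.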

[14] = biological target: Mitogen-activated protein kinase; ERK1/ERK2 (Homo sapiens) (UniProt P27361+P28482); experiment: Inhibition of ERK1/2 phosphorylation in human EW8 cells at 0.5 to 1 uM after 8 hrs by Western blot analysis; type: cell-based; method in brief: as §5
[15] = biological target: Signal transducer and activator of transcription 3 (Homo sapiens) (UniProt P40763); experiment: Inhibition of IL6-induced STAT3 Y705 phosphorylation in human DAOY cells at 1 to 5 uM incubated for 2 hrs prior to IL6 induction measured after 30 mins by Western blot analysis; type: cell-based
Method in brief: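 DAOY medulloblastoma cells were allowed to adhere, then serum-starved overnight. They were left untreated or pretreated with 1–5 μM compound or DMSO for 2 h, then stimulated with IL-6. Cells were harvested 30 min after stimulation. P-STAT3 (Tyr705) and STAT3 were detected by Western blot from RIPA lysates, with ECL detection.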

[16] = biological target: T1, Signal transducer and activator of transcription 1-alpha/beta (Homo sapiens) (UniProt P42224); experiment: Inhibition of IFN-gamma-induced STAT1 Y701 phosphorylation in human DAOY cells at 1 to 5 uM incubated for 2 hrs prior to IFN-gamma induction measured after 30 mins by Western blot analysis; type: cell-based
T1 sequence (whole entry): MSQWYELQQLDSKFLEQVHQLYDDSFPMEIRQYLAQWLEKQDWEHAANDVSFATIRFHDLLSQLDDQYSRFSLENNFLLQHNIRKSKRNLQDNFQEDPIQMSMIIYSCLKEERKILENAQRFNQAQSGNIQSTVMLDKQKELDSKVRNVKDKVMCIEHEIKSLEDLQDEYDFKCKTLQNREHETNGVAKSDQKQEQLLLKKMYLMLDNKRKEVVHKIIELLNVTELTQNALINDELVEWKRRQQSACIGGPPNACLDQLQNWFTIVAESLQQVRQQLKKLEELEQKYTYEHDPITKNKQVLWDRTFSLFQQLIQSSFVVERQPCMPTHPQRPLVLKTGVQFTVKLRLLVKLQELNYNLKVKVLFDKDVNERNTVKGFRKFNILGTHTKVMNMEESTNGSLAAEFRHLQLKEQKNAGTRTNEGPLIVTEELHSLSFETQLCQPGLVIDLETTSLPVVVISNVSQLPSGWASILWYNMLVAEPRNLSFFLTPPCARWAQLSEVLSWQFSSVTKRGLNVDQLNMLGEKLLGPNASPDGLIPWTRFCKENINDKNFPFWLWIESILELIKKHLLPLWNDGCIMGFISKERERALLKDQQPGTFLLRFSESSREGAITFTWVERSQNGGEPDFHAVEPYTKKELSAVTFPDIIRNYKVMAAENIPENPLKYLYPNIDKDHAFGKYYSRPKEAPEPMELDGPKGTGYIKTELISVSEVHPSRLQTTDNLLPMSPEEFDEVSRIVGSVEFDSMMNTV
Method in brief: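 DAOY cells were serum-starved overnight and left untreated or treated with 1–5 μM compound or DMSO for 2 h. They were then stimulated with IFN-γ at 50 ng/mL and harvested 30 min later. STAT1 phosphorylation was analyzed by Western blot from RIPA lysates, with ECL detection.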

[17] = tested on: EW8; experiment: Effect on total STAT3 expression in human EW8 cells at 0.5 to 1 uM after 8 hrs by Western blot analysis; type: functional, cell-based; method in brief: as §5
[18] = tested on: SJRH30; experiment: Effect on total STAT3 expression in human Rh30 cells at 0.25 to 1 uM after 16 hrs by Western blot analysis; type: functional, cell-based; method in brief: as §2
[19] = tested on: MDA-MB-231; experiment: Antitumor activity against human MDA-MB-231 cells xenografted in Harlan athymic nude mouse assessed as decrease in tumor size at 5 mg/kg, ip measured for 21 days; type: functional, organism-based; parameters: dose 5 mg/kg; method in brief: as §4
[20] = biological target: Signal transducer and activator of transcription 3 (Homo sapiens) (UniProt P40763); experiment: Inhibition of constitutive STAT3 Y705 phosphorylation in human EW8 cells after 8 hrs by Western blot analysis; type: cell-based; method in brief: as §5
[21] = biological target: Signal transducer and activator of transcription 3 (Homo sapiens) (UniProt P40763); experiment: Inhibition of IL6-induced STAT3 Y705 phosphorylation in human MCF7 cells at 0.25 to 1 uM incubated for 5 hrs prior to IL6 induction measured after 30 mins by Western blot analysis; type: cell-based; method in brief: as §3

Chain of Signal transducer and activator of transcription 3 (Homo sapiens) (P40763 whole entry): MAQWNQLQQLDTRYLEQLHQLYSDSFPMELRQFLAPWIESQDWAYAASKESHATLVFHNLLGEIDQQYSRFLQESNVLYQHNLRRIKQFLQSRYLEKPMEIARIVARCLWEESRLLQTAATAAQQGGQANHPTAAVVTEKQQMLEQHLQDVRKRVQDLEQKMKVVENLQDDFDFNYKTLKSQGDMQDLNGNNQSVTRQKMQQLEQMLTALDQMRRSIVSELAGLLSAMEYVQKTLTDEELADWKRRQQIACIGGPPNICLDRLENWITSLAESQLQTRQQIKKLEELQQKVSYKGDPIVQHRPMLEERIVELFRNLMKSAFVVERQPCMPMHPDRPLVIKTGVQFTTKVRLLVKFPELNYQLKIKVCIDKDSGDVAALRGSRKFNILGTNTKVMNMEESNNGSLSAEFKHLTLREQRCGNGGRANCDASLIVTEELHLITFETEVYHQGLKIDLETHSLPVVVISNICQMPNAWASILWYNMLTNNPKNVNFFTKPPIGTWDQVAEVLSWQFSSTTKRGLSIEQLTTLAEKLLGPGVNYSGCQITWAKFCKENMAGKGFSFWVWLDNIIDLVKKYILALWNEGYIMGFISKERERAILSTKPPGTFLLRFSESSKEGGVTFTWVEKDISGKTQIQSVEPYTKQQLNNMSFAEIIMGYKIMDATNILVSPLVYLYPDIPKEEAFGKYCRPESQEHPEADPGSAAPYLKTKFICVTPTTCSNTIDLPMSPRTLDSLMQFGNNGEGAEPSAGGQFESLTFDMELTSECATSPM
Chain of Mitogen-activated protein kinase; ERK1/ERK2 (Homo sapiens) (P27361 whole entry, looked up): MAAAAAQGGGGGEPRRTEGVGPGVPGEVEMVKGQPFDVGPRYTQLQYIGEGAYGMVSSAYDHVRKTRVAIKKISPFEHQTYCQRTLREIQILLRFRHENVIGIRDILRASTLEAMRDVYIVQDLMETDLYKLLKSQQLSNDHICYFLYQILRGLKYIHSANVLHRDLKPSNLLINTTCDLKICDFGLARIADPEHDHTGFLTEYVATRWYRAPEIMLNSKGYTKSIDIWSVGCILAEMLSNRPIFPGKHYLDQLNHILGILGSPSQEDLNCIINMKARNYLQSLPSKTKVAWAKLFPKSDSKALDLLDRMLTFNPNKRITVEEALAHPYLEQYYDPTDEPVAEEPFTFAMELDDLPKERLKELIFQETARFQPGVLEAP
Chain of Mitogen-activated protein kinase; ERK1/ERK2 (Homo sapiens) (P28482 whole entry, looked up): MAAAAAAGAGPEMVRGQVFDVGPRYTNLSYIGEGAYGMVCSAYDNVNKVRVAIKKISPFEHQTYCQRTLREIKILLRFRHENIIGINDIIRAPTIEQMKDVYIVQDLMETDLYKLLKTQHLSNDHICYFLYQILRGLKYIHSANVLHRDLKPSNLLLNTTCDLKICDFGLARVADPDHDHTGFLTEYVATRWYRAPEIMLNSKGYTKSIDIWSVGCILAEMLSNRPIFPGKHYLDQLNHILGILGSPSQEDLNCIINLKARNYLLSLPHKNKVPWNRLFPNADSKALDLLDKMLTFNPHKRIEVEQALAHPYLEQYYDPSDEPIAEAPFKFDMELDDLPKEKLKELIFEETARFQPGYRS

Structure (SMILES): O=C1C(Nc2ccccc2)=CC2=NS(=O)(=O)c3cccc1c32
- IC50 [1]: 5 µM

- inhibition [2]: Dose-dependent effect
- inhibition [4]: Active
Structure (SMILES): O=C1C(Nc2ccc([N+](=O)[O-])cc2Cl)=CC2=NS(=O)(=O)c3cccc1c32
- IC50 [1]: 1.39 µM
- IC50 [3]: 1.14 µM
- Activity [5]: inactive
- IC50 [6]: 2.56 µM

Structure (SMILES): NS(=O)(=O)c1cccc2c1C(=O)C=C(Nc1ccccc1)C2=O
- IC50 [1]: > 5 µM

Structure (SMILES): NS(=O)(=O)c1cccc2c1C(=O)c1cccc(O)c1C2=O
- IC50 [7]: 0.16 µM
- IC50 [8]: 0.16 µM
- IC50 [9]: 0.16 µM
- IC50 [10]: 0.16 µM
- IC50 [11]: 0.16 µM

- inhibition [13]: Active
- inhibition [14]: inactive
- inhibition [15]: Active
- inhibition [16]: inactive
- inhibition [2]: Dose-dependent effect
- inhibition [20]: Dose-dependent effect
- inhibition [21]: Active
Structure (SMILES): NS(=O)(=O)c1cccc2c1C(=O)C=C(Nc1cccnc1)C2=O
- IC50 [1]: 0.5 µM
- TGI [12]: Active
- Activity [17]: inactive
- IC50 [3]: 0.55 µM
- Activity [18]: inactive
- Activity [19]: Active
- IC50 [6]: 1.39 µM

Structure (SMILES): O=C1C(Nc2ccc3ccccc3c2)=CC2=NS(=O)(=O)c3cccc1c32
- IC50 [1]: 2.5 µM

Reference: ChEMBL document CHEMBL2380221, “Discovery of novel STAT3 small molecule inhibitors via in silico site-directed fragment-based drug design” (J Med Chem, 2013)
